Test results from ChEMBL document CHEMBL1124818, “Synthesis and cardiac electrophysiological activity of aryl-substituted derivatives of the class III antiarrhythmic agent sematilide. Potential class I/III agents” (J Med Chem, 1990).
Values joined by “and” are separate entries in the source; they are usually repeats but may differ in a detail not shown here. Equal values may be shown once.

Experiments:
Canis familiaris [1] = assay: Antiarrhythmic efficacy in vivo against Harris model; type: functional; details: Canis lupus familiaris, Heart
How it was run: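 Conscious dogs studied 24 h after two-stage coronary occlusion infarction (Harris method), when ectopy exceeds 75%; test agent given intravenously. Efficacy counted as >30% decrease in ectopy; per-dog effective dose recorded, non-responders given cumulative 10 mg/kg unless otherwise noted.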

Canis familiaris [2] = species on record: Canis familiaris; assay: Duration of action potential in vitro against Canine Purkinje fibers; at 1 uM concentration; type: functional, Canis lupus familiaris, Purkinje fiber
How it was run: (§1)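 Microelectrode recording in Purkinje fibers; action potential duration at 95% repolarization measured at each test concentration and expressed as percent change from control, mean ± SEM over the stated number of experiments.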

Canis familiaris [3] = species on record: Canis familiaris; assay: Duration of action potential was determined in vitro in Canine Purkinje fibers at 0.1 uM concentration.; type: functional, Canis lupus familiaris, Purkinje fiber; how it was run: as §1
[4] = Percent change from control value for Vmax at 1 uM of the compound.
How it was run: (§2)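 Microelectrode recording in Purkinje fibers; maximal depolarization rate (Vmax) measured at each test concentration, given as percent change from control, mean ± SEM; n per concentration may differ from APD experiments.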

Canis familiaris [5] = species on record: Canis familiaris; assay: Duration of action potential in vitro against Canine Purkinje fibers, at 10 uM concentration.; type: functional, Canis lupus familiaris, Purkinje fiber; how it was run: as §1
Canis familiaris [6] = assay: Antiarrhythmic efficacy in vivo against PES model; type: functional; details: Canis lupus familiaris, Heart
How it was run: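 Conscious dogs 3-8 days after occlusion/reperfusion infarction (Karagueuzian method); programmed electrical stimulation induced two control arrhythmias before dosing, VF ended by DC countershock and sustained VT by burst pacing. After intravenous drug, reinduction attempted; efficacy counted when SVT/VF not inducible; per-dog effective dose recorded, non-responders to cumulative 10 mg/kg unless noted.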

[7] = Percent change from control value for Vmax at 0.1 uM of the compound.; how it was run: as §2
Cavia porcellus [8] = assay: Percent change in the mean time to first Ouabain-induced arrhythmia was determined in Guinea pig at a dose of 10 mg/kg; type: functional
How it was run: (§3)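 Anesthetized guinea pigs, tracheal cannulation with room-air respiration, right jugular cannulated; 5 min equilibration, test agent intravenous, then 10 min later ouabain 40 μg/kg iv bolus plus 10 μg/kg/min infusion until arrhythmia. Percent change in mean time to first arrhythmia (n = 4-6) versus vehicle control (n = 3-4).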

Cavia porcellus [9] = assay: Percent change in the mean time to first Ouabain-induced arrhythmia was determined in Guinea pig at 10 mg/kg dose; type: functional; how it was run: as §3
Canis familiaris [10] = species on record: Canis familiaris; assay: Duration of action potential was determined in vitro in Canine Purkinje fibers at 100 uM concentration.; type: functional, Canis lupus familiaris, Purkinje fiber; how it was run: as §1
[11] = Percent change from control value for Vmax at 30 uM of the compound.; how it was run: as §2
Canis familiaris [12] = species on record: Canis familiaris; assay: Duration of action potential was determined in vitro in Canine Purkinje fibers at 1 uM concentration.; type: functional, Canis lupus familiaris, Purkinje fiber; how it was run: as §1
Canis familiaris [13] = species on record: Canis familiaris; assay: Duration of action potential was determined in vitro in Canine Purkinje fibers at 10 uM concentration.; type: functional, Canis lupus familiaris, Purkinje fiber; how it was run: as §1
Canis familiaris [14] = species on record: Canis familiaris; assay: Duration of action potential was determined in vitro in Canine Purkinje fibers at 30 uM concentration.; type: functional, Canis lupus familiaris, Purkinje fiber; how it was run: as §1
Cavia porcellus [15] = assay: Percent change in the mean time to first Ouabain-induced arrhythmia was determined in Guinea pig at a dose of 3 mg/kg; type: functional; how it was run: as §3
[16] = Percent change from control value for Vmax at 10 uM of the compound.; how it was run: as §2
[17] = Percent change from control value for Vmax at 3 uM of the compound.; how it was run: as §2
Canis familiaris [18] = species on record: Canis familiaris; assay: Duration of action potential in vitro against Canine Purkinje fibers; at 10 uM concentration.; type: functional, Canis lupus familiaris, Purkinje fiber; how it was run: as §1
Canis familiaris [19] = species on record: Canis familiaris; assay: Duration of action potential in vitro against Canine Purkinje fibers; at 3 uM concentration; type: functional, Canis lupus familiaris, Purkinje fiber; how it was run: as §1
Canis familiaris [20] = species on record: Canis familiaris; assay: Duration of action potential in vitro against Canine Purkinje fibers, at 30 uM concentration.; type: functional, Canis lupus familiaris, Purkinje fiber; how it was run: as §1
Canis familiaris [21] = species on record: Canis familiaris; assay: Duration of action potential in vitro against Canine Purkinje fibers; at 100 uM concentration.; type: functional, Canis lupus familiaris, Purkinje fiber; how it was run: as §1
Canis familiaris [22] = species on record: Canis familiaris; assay: Duration of action potential in vitro against Canine Purkinje fibers; at 30 uM concentration.; type: functional, Canis lupus familiaris, Purkinje fiber; how it was run: as §1
[23] = Percent change from control value for Vmax at 100 uM of the compound.; how it was run: as §2
Canis familiaris [24] = species on record: Canis familiaris; assay: Duration of action potential in vitro against Canine Purkinje fibers, at 3 uM concentration.; type: functional, Canis lupus familiaris, Purkinje fiber; how it was run: as §1
Canis familiaris [25] = species on record: Canis familiaris; assay: Duration of action potential in vitro against Canine Purkinje fibers, at 100 uM concentration.; type: functional, Canis lupus familiaris, Purkinje fiber; how it was run: as §1
Canis familiaris [26] = species on record: Canis familiaris; assay: Duration of action potential was determined in vitro in Canine Purkinje fibers at 10 uM concentration; type: functional, Canis lupus familiaris, Purkinje fiber; how it was run: as §1
Canis familiaris [27] = species on record: Canis familiaris; assay: Duration of action potential was determined in vitro in Canine Purkinje fibers at 1 uM concentration; type: functional, Canis lupus familiaris, Purkinje fiber; how it was run: as §1
[28] = Percent change from control value for Vmax at 10 uM of the compound; how it was run: as §2
[29] = Percent change from control value for Vmax at 0.1 uM of the compound; how it was run: as §2
[30] = Percent change from control value for Vmax at 1 uM of the compound; how it was run: as §2
Canis familiaris [31] = species on record: Canis familiaris; assay: Duration of action potential was determined in vitro in Canine Purkinje fibers at 0.1 uM concentration; type: functional, Canis lupus familiaris, Purkinje fiber; how it was run: as §1
Canis familiaris [32] = species on record: Canis familiaris; assay: Duration of action potential was determined in vitro in Canine Purkinje fibers at 30 uM concentration; type: functional, Canis lupus familiaris, Purkinje fiber; how it was run: as §1
[33] = Percent change from control value for Vmax at 30 uM of the compound; how it was run: as §2

Row | Compound | Delta Vmax [4] [%] | Delta Vmax [7] [%] | Delta Vmax [11] [%] | Delta Vmax [16] [%] | Delta APD95 (Canis familiaris [2]) [%] | Delta APD95 (Canis familiaris [3]) [%] | ED50 (Canis familiaris [6]) [mg/kg] | Delta APD95 (Canis familiaris [12]) [%] | Delta APD95 (Canis familiaris [13]) [%] | Delta APD95 (Canis familiaris [14]) [%] | Change (Cavia porcellus [8]; dose 10 mg/kg) [%] | also measured
1 | CCN(CC)CC(NC(=O)c1ccc(NS(C)(=O)=O)cc1)c1cccc2ccccc12 (stereo not given) | -20 | -3 |  |  | 10 | 14 | 1 |  |  |  |  | ED50 (Canis familiaris [1]): 2 mg/kg; Delta APD95 (Canis familiaris [5]): -14%; Change (Cavia porcellus [8]; dose 3 mg/kg, in the assay text read “3 mg/kg” for “10 mg/kg”): 70%
2 | C=C[C@H]1CN2CC[C@H]1C[C@@H]2[C@@H](O)c1ccnc2ccc(OC)cc12 [QUINIDINE] | -1 | 0 | -23 |  |  | 2 | 1 | 4 | -4 | -17 |  | Change (Cavia porcellus [9]): 28%; Delta APD95 (Canis familiaris [10]): -14%; ED50 (Canis familiaris [1]): 10 mg/kg
3 | O=C(NCC1CCCCN1)c1cc(OCC(F)(F)F)ccc1OCC(F)(F)F (stereo not given) [FLECAINIDE] | -6 | 2 |  | -30 | -15 | -3 | 1 |  |  |  |  | ED50 (Canis familiaris [1]): 1 mg/kg; Change (Cavia porcellus [15]): 51%; Delta Vmax [17]: -11%; Delta APD95 (Canis familiaris [18]): -47%; Delta APD95 (Canis familiaris [19]): -35%
4 | CCN(CC)C(CNC(=O)c1ccc(NS(C)(=O)=O)cc1)c1cccc2ccccc12 (stereo not given) | -2 | 1 | -7 | -4 | 29 | 4 |  |  |  |  | 0 | Delta APD95 (Canis familiaris [20]): 29%; Delta APD95 (Canis familiaris [5]): 34%
5 | CCN(CC)CC(=O)Nc1c(C)cccc1C [LIDOCAINE] | 2 |  |  | 1 |  |  |  | -7 | -25 |  | 30 | 
6 | CCN(CC)CC(NC(=O)c1ccc(NS(C)(=O)=O)cc1)c1ccccc1.Cl (stereo not given) | -2 | 6 | -34 | -13 | 21 | 4 |  |  |  |  | 61 | Delta APD95 (Canis familiaris [21]): -20%; Delta APD95 (Canis familiaris [22]): -12%; Delta APD95 (Canis familiaris [18]): -2%; Delta Vmax [23]: -76%
7 | CCN(CC)CCNC(=O)c1ccc(NS(C)(=O)=O)cc1 [SEMATILIDE] | 0 | 2 |  | 0 | 6 | 0 | 1 |  |  |  |  | Delta APD95 (Canis familiaris [24]): 14%; Delta APD95 (Canis familiaris [20]): 51%; Delta APD95 (Canis familiaris [5]): 33%; Delta APD95 (Canis familiaris [25]): 66%; Delta Vmax [23]: 0%
8 | CCN(CC)CCN(C(=O)c1ccc(NS(C)(=O)=O)cc1)c1ccc(OC)cc1.O=C(O)/C=C/C(=O)O | -3 | 0 | -8 | -3 |  | 8 |  | 35 | 82 | 66 | 15 | 
9 | CCN(CC)CCN(C(=O)c1ccc(NS(C)(=O)=O)cc1)c1ccc(NS(C)(=O)=O)cc1 |  |  |  |  |  |  |  |  |  |  | 22 | Delta APD95 (Canis familiaris [26]): 30%; Delta APD95 (Canis familiaris [27]): 10%; Delta Vmax [28]: -3%; Delta Vmax [29]: -4%; Delta Vmax [30]: -2%; Delta APD95 (Canis familiaris [31]): 7%; Delta APD95 (Canis familiaris [32]): 40%; Delta Vmax [33]: -6%
10 | CCN(CC)C(CNC(=O)c1ccc(NS(C)(=O)=O)cc1)c1ccccc1 (stereo not given) | -4 | -4 | -15 | -12 | 40 | 11 |  |  |  |  | -13 | Delta APD95 (Canis familiaris [20]): 52%; Delta APD95 (Canis familiaris [5]): 46%

Further lines, with some results ahead:

Row | Delta Vmax [4] [%] | Delta Vmax [7] [%] | Delta Vmax [11] [%] | Delta Vmax [16] [%] | Compound | Delta APD95 (Canis familiaris [2]) [%] | Delta APD95 (Canis familiaris [3]) [%] | ED50 (Canis familiaris [6]) [mg/kg] | Delta APD95 (Canis familiaris [12]) [%] | Delta APD95 (Canis familiaris [13]) [%] | Delta APD95 (Canis familiaris [14]) [%] | Change (Cavia porcellus [8]; dose 10 mg/kg) [%] | also measured
11 | -2 | -4 | -6 | -3 | CCN(CC)CCN(C(=O)c1ccc(NS(C)(=O)=O)cc1)c1c(C)cccc1C.Cl |  | 7 |  | 10 | 30 | 40 | -8 | 
12 | 8 | 5 | -6 | 4 | CCc1ccc(N(CCN(CC)CC)C(=O)c2ccc(NS(C)(=O)=O)cc2)cc1.Cl |  | 12 |  | 51 | 70 | 62 | 20 | 
13 | 2 | 3 | -20 | -8 | CCN(CC)CCN(C(=O)c1ccc(NS(C)(=O)=O)cc1)c1ccc(Cl)cc1 |  | 9 |  | 34 | 64 | 60 | 18 | 
14 | 1 |  |  | -11 | CCN(CC)CCN(C(=O)c1ccc(NS(C)(=O)=O)cc1)c1c(C(C)C)cccc1C(C)C.Cl |  |  | 1 | 21 | 22 |  |  | ED50 (Canis familiaris [1]): 10 mg/kg; Change (Cavia porcellus [15]): 22%
15 | -5 | 2 | -16 | -13 | CCN(CC)CCN(C(=O)c1ccc(NS(C)(=O)=O)cc1)c1cccc2ccccc12.Cl | 51 | 10 | 1 |  |  |  | -25 | Change (Cavia porcellus [15]): 8%; Delta APD95 (Canis familiaris [21]): 26%; Delta APD95 (Canis familiaris [18]): 64% and 37%; Delta Vmax [23]: -42%
16 | -3 | -4 | -20 | -12 | CCN(CC)CCN(C(=O)c1ccc(NS(C)(=O)=O)cc1)c1ccccc1.Cl |  | 4 |  | 18 | 52 | 38 | -9 | Delta APD95 (Canis familiaris [10]): 45%; Delta Vmax [23]: -39%
